Results on 10 compounds are retold here after ChEMBL document CHEMBL1138882, “The design, synthesis, and evaluation of organ-specific iron chelators” (J Med Chem, 2006).

In data set [1] the test system is Rattus norvegicus. In words: Iron clearing efficiency in Sprague-Dawley rat at 300 umol/kg, po. The class given is functional. The method, boiled down: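 Bile-duct-cannulated, non-iron-overloaded male Sprague-Dawley rats (400–450 g) given single oral dose, 150 or 300 μmol/kg, as water solution, in 40% Cremophor RH-40/water, or monosodium salt. Bile every 3 h up to 48 h, urine every 24 h; iron by flame AAS. Efficiency = (treated minus control iron excretion)/theoretical output (2:1 complex), percent; mean ± SEM.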

In data set [2] the test system is Rattus norvegicus. In words: Drug level in Sprague-Dawley rat liver at 300 umol/kg, sc after 0.5 hrs. The data set is classed as ADME, organism-based. To be noted: in vivo. The method, boiled down: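 Liver sampled from male Sprague-Dawley rats (250–350 g) given one sc dose, 300 μmol/kg, as monosodium salt; n = 3 per time point. Homogenized in water, methanol-precipitated, filtered, analysed by HPLC-UV at 310 nm against calibration curves; nmol compound per g wet weight, mean; O-demethylated metabolite also measured.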

Data set [3] has as its system Rattus norvegicus. The data set is described as follows: Toxicity in Sprague-Dawley rat at 384 umol/kg, po. The data set is classed as organism-based. To be noted: in vivo. A digest of the protocol:
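Male Sprague-Dawley rats (250–300 g), fasted overnight, gavaged once daily at 384 μmol/kg/d for up to 10 d; fed ~3 h post-dose for 5 h, then fasted. Age-matched controls; monitored at least three times daily, moribund animals euthanized; survivors sacrificed one day after last dose for histopathology.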

The test system of data set [4] is Monkey. In words: Iron clearing efficiency in monkey at 150 umol/kg. The data set is classed as functional, Sapajus apella. A digest of the protocol:
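Cebus apella monkeys (3.5–4 kg) iron-overloaded with iv iron dextran (~500 mg Fe/kg), ≥60 d before use; single po 150 μmol/kg (monosodium salt or 40% Cremophor RH-40/water). Feces and urine collected every 24 h, 4 d before to 5 d after dosing; iron by flame AAS. ICE = 2-day post-drug output minus 4-day pre-drug mean, over theoretical (2:1 complex), percent; mean ± SEM.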

Data set [5] has as its system Rattus norvegicus. In words: Drug level in Sprague-Dawley rat heart at 300 umol/kg, sc after 4 hrs. The class given is ADME, organism-based. The conditions noted are these: in vivo. A digest of the protocol: (§1)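 Heart drug level: male Sprague-Dawley rats (250–350 g), single sc injection of monosodium salt, 300 μmol/kg; CO2 euthanasia at set times (n = 3 per time point). Tissue homogenized in water 1:2 (w/v), proteins precipitated with 3 vol CH3OH at −20 °C 20 min, filtered; reversed-phase HPLC, UV 310 nm, calibration-curve quantitation; nmol/g wet weight, mean.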

Data set [6] in a line: Partition coefficient, log P of the compound. The class given is physicochemical. The conditions noted are these: octanol/water. A digest of the protocol:
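Shake-flask direct partition between octanol and TRIS buffer, pH 7.4; expressed as log of the fraction in the octanol layer (log P_app).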

For data set [7], the system named is Rattus norvegicus. In words: Drug level in Sprague-Dawley rat heart at 300 umol/kg, sc after 0.5 hrs. The data set is classed as ADME, organism-based. The conditions noted are these: in vivo. A digest of the protocol: as §1
For data set [8], the system named is Rattus norvegicus. In words: Drug level in Sprague-Dawley rat pancreas at 300 umol/kg, sc after 4 hrs. The class given is ADME, organism-based. The conditions noted are these: in vivo. A digest of the protocol:
(§2)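 Pancreas concentration: single sc 300 μmol/kg (monosodium salt) to male Sprague-Dawley rats (250–350 g), three rats per time point, CO2 euthanasia. Tissue homogenate in water (1:2 w/v), CH3OH protein precipitation, filtration, RP HPLC with 310 nm UV detection; nmol/g wet weight, mean.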

The subject of data set [9] is Rattus norvegicus. In words: Drug level in Sprague-Dawley rat kidney at 300 umol/kg, sc after 0.5 hrs. To be noted: in vivo. The class given is ADME, organism-based. The method, boiled down:
(§3)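 Kidney level after single sc 300 μmol/kg monosodium salt in male Sprague-Dawley rats (250–350 g), n = 3 per time point. Water homogenate (1:2 w/v), methanol protein precipitation, 0.2 μm filtration, RP amide C16 HPLC with UV at 310 nm; linear range 1–1000 μM; reported as nmol/g wet weight, mean.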

Data set [10] relates to Rattus norvegicus. In words: Drug level in Sprague-Dawley rat heart at 300 umol/kg, sc after 8 hrs. The data set is classed as ADME, organism-based. The conditions noted are these: in vivo. The method, boiled down: as §1
Data set [11] concerns Rattus norvegicus. The data set is described as follows: (§4) Drug level in Sprague-Dawley rat plasma at 300 umol/kg, sc after 0.5 hrs. The class given is ADME, organism-based. To be noted: in vivo, 0.5 h. The method, boiled down:
(§5)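 Plasma: male Sprague-Dawley rats (250–350 g) dosed sc once at 300 μmol/kg as monosodium salt; blood by cardiac puncture into sodium citrate, centrifuged; methanol deproteinization, filtered, HPLC-UV 310 nm, detection limit 0.5 μM; μM, mean of n = 3 per time point.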

A short description of data set [12]: as §4. The data set is classed as ADME, organism-based. To be noted: Sprague-Dawley, plasma, 300 umol/kg. A digest of the protocol:
as §5

The nature of data set [13]: Drug level in Sprague-Dawley rat plasma at 300 umol/kg, sc after 2 hrs. The data set is classed as ADME, organism-based. The method, boiled down:
as §5

Data set [14] concerns Rattus norvegicus. In words: Drug level in Sprague-Dawley rat pancreas at 300 umol/kg, sc after 1 hr. The class given is ADME, organism-based. To be noted: in vivo. The method, boiled down:
as §2

The test system of data set [15] is Rattus norvegicus. In words: Drug level in Sprague-Dawley rat kidney at 300 umol/kg, sc after 1 hr. The class given is ADME, organism-based. The conditions noted are these: in vivo. The method, boiled down:
as §3

Molecules are shown by their SMILES.

`COc1ccc(O)c(C2=N[C@@H](C(=O)O)CS2)c1`: the values for the Activity in data set [1], in [3] and in data set [4] were 8.9%, “Non-toxic” and 12%, respectively. Also, the Drug uptake is 564 nmol/g in [2], 61 nmol/g in data set [5], 380 nmol/g in data set [7] and 45 nmol/g in [8]. In addition, in data set [6], the logP was -0.81.

For the compound `COc1ccc(C2=N[C@@](C)(C(=O)O)CS2)c(O)c1`, the Activity was 6.6% in data set [1], “Toxic” in data set [3] and 24.4% in [4]. Besides, the Drug uptake in [9] came to 282 nmol/g.

Regarding `O=C(O)[C@H]1CSC(c2cc(O)ccc2O)=N1`, the Drug uptake in [9] is 629 nmol/g; in data set [7], 42 nmol/g. The Activity result in data set [3] is reported as “Non-toxic”; in data set [4], 1.8%. In [6], this compound returned a logP of -1.52.

On to `COc1ccc(C2=N[C@@H](C(=O)O)CS2)c(O)c1OC`, for which the Activity in data set [1] is 11.9%; in data set [3] it was “Non-toxic”; in [4] it was 12.4%. Besides, the logP in data set [6] was -1.28. The compound further had a Drug uptake in [7] of 185 nmol/g.

With `COc1ccc(C2=N[C@@](C)(C(=O)O)CS2)c(O)c1OC`, the Activity in data set [1] was 16.6%; in [3], “Toxic”. Further, the Drug uptake in data set [2] was 924 nmol/g; in data set [9], 1375 nmol/g; in [10], 3 nmol/g; in [7], 259 nmol/g. Moreover, the lipophilicity (logP) in data set [6] was -0.95. This compound also displayed a Cp in [11] of 907 µM.

For `C[C@]1(C(=O)O)CSC(c2cc(O)ccc2O)=N1`, the results for the Activity in data set [1], in data set [3] and in data set [4] were 1%, “Non-toxic” and 12.6%, respectively. In [9], the Drug uptake is 1216 nmol/g. The compound also gave a logP in data set [6] of -1.14.

For the compound `O=C(O)[C@H]1CSC(c2ccc(O)cc2O)=N1`, the figures for the Activity in data set [1], in data set [3] and in data set [4] were 2.9%, “Non-toxic” and 4.2%, respectively. The Drug uptake in data set [9] came out at 667 nmol/g. The compound also returned a concentration at 0.5 h in data set [12] of 209 µM. In addition, the concentration at 2 h in data set [13] was determined as 5 µM.

In the case of `COc1ccc(O)c(C2=N[C@@](C)(C(=O)O)CS2)c1`, the Activity is 6.3% in [1], “Toxic” in [3] and 18.9% in data set [4]. Besides, the Drug uptake worked out at 382 nmol/g in [2], 153 nmol/g in [14] and 208 nmol/g in data set [7]. The logP in [6] was -0.61. The compound further had a concentration at 0.5 h in data set [12] of 803 µM.

For `C[C@]1(C(=O)O)CSC(c2ccc(O)cc2O)=N1` [DEFERITRIN], the results for the Activity in data set [1], in [3] and in data set [4] were 1.1%, “Non-toxic” and 16.8%, respectively. The figures for the Drug uptake in data set [2], in data set [9] and in data set [15] were 124 nmol/g, 361 nmol/g and 179 nmol/g, respectively. Besides, the concentration at 0.5 h in data set [12] worked out at 92 µM. In data set [13], the concentration at 2 h came to 13 µM.

For `COc1ccc(C2=N[C@@H](C(=O)O)CS2)c(O)c1`, the Activity in data set [1] was 11.6%; in data set [3], “Non-toxic”; in data set [4], 16.2%.
